From the RNAGym collection of RNA variant scans (doi:10.1126/science.aae0568) come the findings set out here.

This sample holds only a part of the variants without activity. Where only a bound is given, the exact number is not on record here.

B1: tRNA (parent)
chain: GUUCCGUUGGCGUAAUGGUAACGCGUCUCCCUCCUAAGGAGAAGACUGCGGGUUCGAGUCCCGUACGGAACG

Variants of B1 are the subject of this data set. Put plainly: yeast fitness relative to wild type (ratio to wild type); higher = fitter; tRNA-Arg(CCU), competitive growth, 37 C, YPD. An outline of the steps:
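Amplicons of the tRNA-Arg(CCU) gene were sequenced, 100-nucleotide paired-end, from the start population and from each end population of a pooled yeast competition. The competition, in six parallel replicates, lasted 24 hours in YPD at 37°C. Fitness relative to wild type was calculated from changes in genotype frequencies. Genotypes had to have ≥ 100 starting reads, and estimates < 0.5 were set to 0.5.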
Regarding GUUCCGUUGGGGUAAUCGUAACGCGUCUCCCUCCUAAGGGGAACACUGCGGGUUCGAGCCCCGUACGGAGCG [C11G G17C A40G G44C U59C A70G], the yeast fitness came out at 0.603.

Turning to GUUCCGUUGGCGUAAUGGUAACGCGUCUCGCUCCUAAGGAGAAGACUGCGGAUUCGAGUCCCGUACGGAACG [C30G G52A], the yeast fitness was found to be 0.605.

Turning to GUUCCGUUGACGUUAUGGUGACGCGGCUCCGUCGUAAGGAGUCGACUGCCGGUUCGAGUCCCAUACGGAACG [G10A A14U A20G U26G C31G C34G A42U A43C G50C G63A], the yeast fitness was at most 0.5. For the variant GUUCCGUUGGCGUAAUGGUAACGCGUCUCCAUCAUAAGGAGAAGACUGCGGGUUCGAGUCCCGUACGGAACG [C31A C34A], the yeast fitness came out at 0.603. Next, GUUCCGUUGGCGUAAUGGUCAUGCGUCUCCCUCCUAAGGUGAAGACUGCGGGUUCGAGUCCCGUACGGAACG [A20C C22U A40U]: at most 0.5.

Consider GUUCCGUUGGCGUAAUGGUAACCCGUCUCCCUCCUAAGGAGAACACUGUGGGUUCGCGUCCCGUACGGAACG [G23C G44C C49U A57C], for which the yeast fitness was at most 0.5. In the case of GUUCCGUUGGGGUAUUGGUAACGCGUCUCCCUCAUAAGGAGCAGACUGCGGGUUCGAGUCCCGUACGGAACG [C11G A15U C34A A42C], the yeast fitness is at most 0.5.

Turning to GUUCCGUUGGCGUAAUGGUGACACGUCUCCCUCCUAAGGAGAAGUCUGCGGGUUCAAGUCCCGUACGGAACG [A20G G23A A45U G56A], the yeast fitness turned out to be 0.539. For GUUCCGUUGGCGUAAUGGUAACGCGUCACCCUCCUAAGGAGAAGACUGCGGGUUCGAUUCCCGUCCGGAACG [U28A G58U A65C], the yeast fitness is at most 0.5. GUUCCGUUGGCGUAACGGUACCGCGUCUCCCUCCUAAGGACACGACUGCGGGUUCGAGUCCCGUAGGGAUCG [U16C A21C G41C A43C C66G A70U]: the yeast fitness is at most 0.5. As for GUUCCGUUGGCGUAAUGGUAACGCGUCUCCCUCCUAAGAAGAAGACUGCGGGUUCGAGUCUCGUACGGAACG [G39A C61U], the yeast fitness was 0.866. Consider GUUCGGUUGGCGUAAUGGUAACGUGUCUCCCUCCUAAGGAGAAGACUGCGGGUUCGAGUCCCGUACGGAACG [C5G C24U], for which the yeast fitness is 0.893. Regarding GUUCCCUUGGCGUAAUGGUAACGCGUAUCCCUCCUAAGGAGAAAACUGCGGGUUCGAGUCCCGUACGGAACG [G6C C27A G44A], the yeast fitness was 0.629. The result for GUUUCGUUGGCGUAAUGGUAACGCGUCUCGCUCCUUAGGAGAAGACUGCGGGUUCGAGUCCCGUACGGAACG [C4U C30G A36U] reads 0.563. Take GUUCCGUUGCCGUGAUGGUAACGCGUCUCCCUCCUAAGAAGAAGACUGCGGGUUCGAGUCCCGUUCGGAACG [G10C A14G G39A A65U]: the yeast fitness was at most 0.5.

In the case of GUUCCGUUGGUGUAAUGGUAACGCGUCUCCCUCCUAAAGAGAAGACUGCGGGUUCGAGUCCCGUACGGAACG [C11U G38A], the yeast fitness worked out at 1.02. Regarding GUUCCGUUGGCGUAAUGGUAACGCGUCUCCCUCCUAAGGACAAGACUGCGGGUUCGAGUCCCGUUCGGAACG [G41C A65U], the yeast fitness turned out to be 0.858.

GUUCCGUUAGCGUAAUGGUAACGCGUCUCCCUCCUAAGGAGGAGACUGCGGGUUCGAGUCACGUACGGAACG [G9A A42G C61A]: the yeast fitness was determined as 0.611. Consider GUUCCGUCGGCGUAAUGGUAACGCGUCUCCCUCCUAAGGAGAAGACUGCGGGUUCGAAUCCCGUACGGAACG [U8C G58A], for which the yeast fitness is 1.02.

Take GAUCCGUUGGCGUAAUGGUAACGCGUGUCCCUCCUGAGGAGAAGACUGCGGGUUCGAGUCCCGUACGGAACG [U2A C27G A36G]: the yeast fitness was at most 0.5. In the case of GUUCCGUUAGCGUAACGGUAACGCGUCUCCCUCCUAAGGAGAAGACUGCGGGUUCGGGUCCCGUACGGAACG [G9A U16C A57G], the yeast fitness came out at 0.598.

For the variant GUUCCGUUGCCGUAAUGGUAGCACGUCUCCCUCCUAAGGAGAAGACUGCGGGUUCGAGUCCCGUACGGAACG [G10C A21G G23A], the yeast fitness was at most 0.5. As for GUUACGUUGGCGUAAUGGUAACGCGUCUCCCUCCUAAGGAGAAGACCGCGGGUUCGAGUCCCGUACGGACCG [C4A U47C A70C], the yeast fitness was 0.749. Consider GAUCCGUUGGCGUAAUGGUAACGCGUCCCCCUCCUAAGAAGAAGACUGCGGGUUCGAGUCCCGUACGGAACG [U2A U28C G39A], for which the yeast fitness came out at 0.508.

For the variant GUUCCGUUGGUGUAAUGGUAACGCGUCUCCCUCCAAAGGAGAAGACUCCGGGUUCGAGUCUCGUACGGAACG [C11U U35A G48C C61U], the yeast fitness was at most 0.5.

For the variant GAUCCGUUGGCGUAAUGGUAACGCGUUUCCCUCCUAAGGAGAAGACGGCGGGUUGGACUCCCGUACGGAACG [U2A C27U U47G C55G G58C], the yeast fitness is at most 0.5.

Turning to GUUCCGUUGGCGUAAUGGUAACCCGUCUCCCUCCUAAGGAGAAGACUGCGGGUUCGGGUCCCGUACGAAACG [G23C A57G G68A], the yeast fitness was determined as 0.859. In the case of GUUCCGUGGGCAUAAUGGUGACGCGUCUCCCUCCUAAGGAGAAGACUGCGGGUUCGAGUCCCGUACGGAACG [U8G G12A A20G], the yeast fitness was at most 0.5. GUUCCCUUGGCGUAAUGCUAAUGCGUCUCCCUCGUUAGGAGAAGACUGCGGGUUCCAGUCCCAUACGGAACG [G6C G18C C22U C34G A36U G56C G63A]: the yeast fitness is at most 0.5. GUUCUGUUGGCGUAAUGGUAACGCGUCACCCUCCUAAGGAGAAGACUGCGGGUUCGAGUCCGGUACGGAACG [C5U U28A C62G]: the yeast fitness is at most 0.5. Turning to GUUCCGUUGGCGUAAUGGUAACGCGUGUCCCUCCUAAGGUGAAGACUGCGGGUUCGUGUCCCGUAAGGAACG [C27G A40U A57U C66A], the yeast fitness is at most 0.5. The result for GUUCCGUUGGCGUAAUGGUAACGCGUCUCCCUCCUAAGGAGAAGAGUGCGGGUUCGAGUCCGGUACGGAACG [C46G C62G] reads 0.786; that for GUUCCGUUGGCGUAAUGGUAAUGCGUCUCCCUCCUAAGGAGAAGACUGCAGGUUCAAGUCCCGUACGGAACG [C22U G50A G56A], 0.793; that for GUUCUGUUGGGGUAAUGGUAACGCGUCUCCCACCGAAGGAGAAGACUGCGGGUUAGAGUCGCGUACGGAACG [C5U C11G U32A U35G C55A C61G], at most 0.5. Take GUUCCGUUGGCGUAAUGGUAAGCCGUCUCCCUCCUAAGGAGACGACUGCCGGUUCGAGUCCCGUACGGAACG [C22G G23C A43C G50C]: the yeast fitness was at most 0.5.

With GUUCCGUUGGCGUAAUGAUAACGAGUCUCCAUCCUAAGGAGAAGACUGCGGGUUCGAGUCCCGUACGUAACG [G18A C24A C31A G68U], the yeast fitness was at most 0.5. As to GGUCCGUUGGCGUCAUGGUAACGCGUCUCCCUCCUAAGGAGCAGACUGUGGGUUCGAGUCCCGUGCGGAUCG [U2G A14C A42C C49U A65G A70U], the yeast fitness was 0.533. As to GUUCCGUUGGCGUAAUGGUAACGCGUCUCCCUCCUAAGGAGAAGACUGCGGGUUAGAGUCCCGUACGAAACG [C55A G68A], the yeast fitness was determined as 0.674.
